Results on 10 molecules are retold here after ChEMBL document CHEMBL1128503 (J Med Chem, 1995).

Assay [1] has as its target T1, Sodium-dependent dopamine transporter (Rattus norvegicus, UniProt P23977). As to the kind of experiment: Inhibition of [3H]dopamine […] to rat striatal synaptosome dopamine transporter. It is filed as tissue-based, Brain.
Assay [2] deals with T1, Sodium-dependent dopamine transporter. As to the kind of experiment: Binding affinity towards dopamine transporter using [3H]-mazindol as radioligand in rat striatal membranes. In kind it is cell membranes. The essentials: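 Competition assay: test analogues displace [3H]mazindol binding in rat striatal membranes. This radioligand labels a single high-affinity, sodium-dependent cocaine site on the dopamine carrier.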

T1 sequence (P23977 whole entry): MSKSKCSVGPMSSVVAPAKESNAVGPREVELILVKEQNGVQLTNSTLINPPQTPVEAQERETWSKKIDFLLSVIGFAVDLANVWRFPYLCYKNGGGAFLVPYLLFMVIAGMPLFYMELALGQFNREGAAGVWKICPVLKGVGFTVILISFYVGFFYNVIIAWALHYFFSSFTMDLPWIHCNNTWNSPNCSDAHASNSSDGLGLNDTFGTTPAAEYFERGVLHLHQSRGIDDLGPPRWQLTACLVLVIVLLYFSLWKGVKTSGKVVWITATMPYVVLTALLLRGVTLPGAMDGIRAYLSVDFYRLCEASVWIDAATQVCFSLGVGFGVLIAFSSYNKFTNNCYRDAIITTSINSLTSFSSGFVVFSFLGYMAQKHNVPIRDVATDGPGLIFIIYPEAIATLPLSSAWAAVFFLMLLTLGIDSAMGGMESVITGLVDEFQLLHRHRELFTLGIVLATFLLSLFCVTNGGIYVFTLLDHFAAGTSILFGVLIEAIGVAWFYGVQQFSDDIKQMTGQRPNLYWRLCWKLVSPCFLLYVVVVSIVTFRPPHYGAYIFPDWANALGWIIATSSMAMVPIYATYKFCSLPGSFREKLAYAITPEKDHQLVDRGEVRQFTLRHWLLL

Consider `CN1C2CCC1[C@@H](CCc1ccccc1)[C@@H](c1ccc(Cl)cc1)C2` (stereo not given in full), for which the values for the inhibition constant Ki in assay [1] and in assay [2] were 1.54 nM and 1.46 nM, respectively.

Turning to `CN1C2CCC1[C@@H](/C=C\Cl)[C@@H](c1ccc(Cl)cc1)C2` (stereo not given in full), the figures for the inhibition constant (Ki) in assay [1] and in assay [2] were 0.88 nM and 0.22 nM, respectively.

For `CC[C@@H]1C2CCC(C[C@@H]1c1ccc(Cl)cc1)N2C` (stereo not given in full), the values for the Ki in assay [1] and in assay [2] were 2.35 nM and 2.17 nM, respectively.

With `C=C[C@@H]1C2CCC(C[C@@H]1c1ccc(Cl)cc1)N2C` (stereo not given in full), the inhibition constant (Ki) in assay [1] stood at 2.47 nM; in assay [2], 0.59 nM.

`CN1C2CCC1[C@@H](/C=C/Cl)[C@@H](c1ccc(Cl)cc1)C2` (stereo not given in full): the Ki in assay [1] was 1.13 nM; in assay [2] it was 0.42 nM.

As for `CCC[C@@H]1C2CCC(C[C@@H]1c1ccc(Cl)cc1)N2C` (stereo not given in full), the inhibitory constant (Ki) in assay [1] came out at 1.08 nM; in assay [2], 0.94 nM.

Consider `CCCCCC[C@@H]1C2CCC(C[C@@H]1c1ccc(Cl)cc1)N2C` (stereo not given in full), for which the results for the Ki in assay [1] and in assay [2] were 271 nM and 156 nM, respectively.

Turning to `CCC[C@@H]1C2CCC(C[C@@H]1c1ccccc1)N2C` (stereo not given in full), the Ki turned out to be 1.61 nM in assay [1] and 1.87 nM in assay [2].

On to `CCCC[C@@H]1C2CCC(C[C@@H]1c1ccc(Cl)cc1)N2C` (stereo not given in full), for which the inhibition constant (Ki) in assay [1] was determined as 0.84 nM; in assay [2] it was 1.21 nM.

Regarding `COC(=O)C1C2CC[C@H](C[C@@H]1c1ccc(Cl)cc1)N2C` (stereo not given in full), the Ki in assay [1] came out at 2.85 nM; in assay [2], 0.83 nM.
